# Assay outcomes from PubChem BioAssay.
# Shown are actives, neighbours in structure and some others; about 3% of the full set was active somewhere.
# Cneo AK release = Cryptococcus neoformans cell lysis inducers, primary screen, AK release luminescence, single concentration; C. neoformans lysis, adenylate kinase release luminescence, 4 h; normalised: neutral wells 0, clomiphene wells 100; lysis activity, % at 15 µM; hit rate 0.2% among 360,000;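 active = mean lysis activity across replicates of at least 80%, whatever share of replicates individually reach that level; inactive = mean lysis activity below 80%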
#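 Signal: Adenylate kinase release luminescence | Assay system: Log-phase Cryptococcus neoformans yeast cells | Input: Cells at 5 × 10^6 per mL | Buffer or medium: Fresh YPD growth medium | Compound: Single dose | Schedule: Static 4 h at 37 °C with compound, 1 h detection | Controls: Clomiphene | Read-out: Luminescence rise reflecting yeast cell lysis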
# rRNA inh HTS = reduced GFP signal of wild-type E. coli, primary screen, bacterial rRNA inhibitor project, GFP/RFP fluorescence, OD600, single point. E. coli WT GFP vs humanized-ribosome RFP mutants, 24 h; stronger effect = lower value; DMSO median 0, no signal -100. hit rate 1.6% among 350,000. GFP signal change (wild-type ribosome), % (test concentration not listed);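 active = significant combined selectivity score with lowered wild-type GFP, culture density cut under 30%, mutant RFP and density less affected; inactive = any of these conditions unmet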
# Statin myotox sup = suppressors of statin myotoxicity in C2C12 myotubes, primary screen, cell-based, single point, plate reader. C2C12 myotubes + simvastatin, ATP luminescence, 48 h; scaled: DMSO 0, geranylgeraniol control 100. rescue of ATP level, % at 7.49 µM. hit rate 0.78% among 330,000;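 active = mean ATP rescue above about 67%, or every replicate alone reaching that limit, limit read from the data, passing the limit was not always enough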;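 note: myotubes were challenged with 10 µM simvastatin during compound exposure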
# PGC1a acetyl inh = inhibitors of PGC1a acetylation signal, primary screen, cell-based, U2OS, AlphaScreen, inhibitor mode; inhibition, % at 15.6 µM; AlphaScreen anti-acetyl-lysine; with virally co-expressed GCN5 acetyltransferase; hit rate 0.17% among 350,000; AID 651687, 2012;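 active = every replicate shows inhibition of at least 40%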;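 note: 0% = neutral control wells and 100% = positive control wells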
# S100A4 MyoIIA = inhibitors of S100A4-myosin IIA peptide binding, primary screen, biochemical, fluorescence polarization, TAMRA-MyoIIA peptide; Protein S100-A4 (Homo sapiens), P26447; inhibition, % at 10.7 µM; hit rate 0.14% among 360,000;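 active = mean inhibition of at least 70% across replicates, with every replicate also reaching that level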
# Target sequence (P26447 whole entry, looked up): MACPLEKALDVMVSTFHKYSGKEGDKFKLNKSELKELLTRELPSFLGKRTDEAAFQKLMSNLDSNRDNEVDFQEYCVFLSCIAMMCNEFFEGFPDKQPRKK
#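 Assay system: human S100A4 monomer with TAMRA-labelled myosin IIA peptide / Buffer or medium: Calcium-containing HEPES buffer, pH 7.2 / Reagent: TAMRA-labelled myosin IIA heavy-chain peptide probe, 5 nM / Compound: one dose per compound / Timing: polarization read 5 min after assay mix addition, stable 5–60 min / Benchmarks: neutral control DMSO, positive control TFP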
# SIRT5 block = SIRT5 desuccinylase inhibitors, primary screen, biochemical, fluorescence imaging, single point, set 5 | NAD-dependent protein deacylase sirtuin-5, mitochondrial (Homo sapiens), Q9NXA8 | Purified SirT5, succinyl-peptide AMC, trypsin-coupled fluorescence | inhibition, % at 15 µM | hit rate 1.1% among 330,000 | AID 652115, 2013; in the data active = inhibition above about 15%
# Target sequence (Q9NXA8 whole entry, looked up): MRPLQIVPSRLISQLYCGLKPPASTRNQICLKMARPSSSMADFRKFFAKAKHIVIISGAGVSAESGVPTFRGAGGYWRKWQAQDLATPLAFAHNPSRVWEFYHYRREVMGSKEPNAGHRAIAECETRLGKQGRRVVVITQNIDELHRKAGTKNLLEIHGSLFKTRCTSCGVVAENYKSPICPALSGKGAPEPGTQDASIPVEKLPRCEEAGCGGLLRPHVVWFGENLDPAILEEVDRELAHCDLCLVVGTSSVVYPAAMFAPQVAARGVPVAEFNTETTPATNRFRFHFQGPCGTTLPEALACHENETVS
# The depositor's hits bear a star; ? = inconclusive; · = not tested or not shown.
SMILES,Cneo AK release,rRNA inh HTS,Statin myotox sup,PGC1a acetyl inh,S100A4 MyoIIA,SIRT5 block
N#C/C(=N/O)c1nc(-c2ccc(F)cc2)cs1,·,-40.7*,·,·,-7.8,1.7
Cc1noc(C)c1NC(=O)N(C)C[C@H]1OCCCC[C@@H](C)Oc2ccc(NC(=O)Nc3ccc(C(F)(F)F)cc3)cc2C(=O)N([C@H](C)CO)C[C@@H]1C,0.5,0.8,-1.2,2.9,2.3,17.3*
CC=Cc1ccc2n(c1=O)C[C@@H]1[C@@H](CO)[C@H](C(=O)NCCc3cn(C)cn3)N(C(=O)CC)[C@H]21 (mixture of isomers),·,2.8,·,-2.9,-5.6,-2.3
C[C@H](CO)N1C[C@H](C)[C@@H](CN(C)CC2CCCCC2)Oc2ccc(NC(=O)Nc3cccc4ccccc34)cc2C1=O,-0.1,-0.3,96.0*,10.5,-2.7,3.2
C/C=C/c1ccc([C@H]2[C@@H](CO)N(C(=O)CC)C23CN(C(=O)c2ccccc2)C3)cc1,·,-2.8,·,-14.4,2.9,-0.1
COc1ccc(C#Cc2ccc([C@@H]3[C@@H](CO)N4CCCCN(C(=O)Nc5ccc(F)cc5)C[C@@H]34)cc2)cc1,-2.0,5.9,·,-3.9,102.3*,-3.1
COc1ccc2c3c(n(C)c2c1)[C@H](CO)N(C(C)=O)CC31CN(C(=O)NC(C)C)C1,·,0.2,·,-14.7,·,·
C[C@H]1CN([C@@H](C)CO)S(=O)(=O)c2ccc(-c3ccccc3)cc2O[C@H]1CN(C)S(=O)(=O)c1ccccc1F,-5.5,0.0,-58.8,5.7,-0.1,11.9
O=C(COc1ccc(Br)cc1)N/N=C1/SCC(=O)N1Cc1ccco1,·,-23.4*,·,·,-3.0,1.0
C[C@@H]1CN([C@@H](C)CO)C(=O)c2cccc(NC(=O)c3ccncc3)c2O[C@H]1CN(C)S(=O)(=O)c1ccccc1,-0.7,0.7,-20.7,3.5,7.0,·
C[C@@H]1CN([C@H](C)CO)C(=O)c2cccc(NC(=O)NC3CCCCC3)c2O[C@@H]1CN(C)Cc1ccc(Oc2ccccc2)cc1,11.0,-9.0,·,16.8,-10.1,19.7*
COC(=O)c1cn(CC(=O)N2CCCCCC2)c2ccccc12,-2.7,·,-4.0,-9.9,·,·
Cc1ccc(Cn2c(=O)c3c(nc4n3CCCN4Cc3ccccc3)n(C)c2=O)cc1,-4.2,·,14.4,-5.0,·,·
COc1ccccc1-c1ccc2c(c1)O[C@H](CN(C)S(=O)(=O)c1ccc(F)cc1)[C@@H](C)CN([C@@H](C)CO)S2(=O)=O,-2.1,-2.0,-26.3,-23.3,0.3,23.5*
COc1cc(OC)c(-c2c3cc(O)c(=O)cc-3oc3cc(O)c(O)cc23)cc1OC,·,75.0,·,·,-18.2,6.8
CO[C@H]1CN(C)C(=O)c2cc(NC(=O)NC3CCCCC3)ccc2OC[C@@H](C)N(CCc2ccccc2)C[C@H]1C,-1.8,-0.7,-24.0,-2.4,0.6,9.6
O=C(Nc1ccc(C(=O)O)cc1)/C(=C\C=C\c1ccccc1)NC(=O)c1ccccc1Br,-2.9,-16.1*,·,3.5,15.6,-6.7
COc1ccc(-n2c(-c3ccccc3)c[n+]3c2CCC3)cc1,-4.1,17.3,-67.1,-7.9,0.2,-7.2
CNC[C@@H]1OCCCC[C@H](C)Oc2ccc(NS(=O)(=O)c3c(C)noc3C)cc2C(=O)N([C@@H](C)CO)C[C@@H]1C,12.7,0.8,·,1.1,·,·
CCOc1ccc(OCC(=O)NCCc2nc3ccccc3[nH]2)cc1,1.2,·,·,4.6,·,·
C[C@H](CO)N1C[C@H](C)[C@H](CN(C)Cc2cccc(C(F)(F)F)c2)OCc2ccccc2-c2ccccc2C1=O,·,-5.2,·,8.5,-6.9,19.6*
Cc1noc(C)c1NC(=O)N[C@@H]1CC[C@H](CC(=O)N2CCCCC2)O[C@H]1CO,7.7,-1.7,1.7,1.0,-7.1,2.3
CNS(=O)(=O)c1cccc(C(=O)OCC(=O)c2c(N)n(Cc3ccccc3)c(=O)n(C)c2=O)c1,-1.1,-26.0*,-1.7,·,10.5,0.2
CCN(CC)C(=O)CN(c1ccc2c(c1)OCO2)S(C)(=O)=O,-4.7,·,-8.9,-10.3,·,·
CCCN1C[C@@H](C)[C@@H](OC)CN(C)C(=O)c2ccc(NC(=O)CC(F)(F)F)cc2OC[C@@H]1C,49.2,1.1,-2.4,-14.1,-9.8,·
SMILES,Cneo AK release,rRNA inh HTS,Statin myotox sup,PGC1a acetyl inh,S100A4 MyoIIA,SIRT5 block
CCCNC(=O)N[C@H]1C=C[C@H](CC(=O)NC2CCCCC2)O[C@H]1CO,-0.5,1.2,-1.9,0.3,6.1,-0.5
COc1ccc(CCn2c(O)cc3nn(-c4nc5ccccc5s4)c(=O)c-3c2C)cc1,·,-17.5*,·,-9.0,-0.7,4.5
CCCCN1CC(=O)N2[C@H](c3ccc(OC)cc3)[C@@H]3C(=O)N(CC)C(=O)[C@@H]3[C@]2(Cc2ccccc2)C1=O,0.1,3.7,-9.7,·,-2.5,27.1*
CCOc1ccc(C(F)(F)F)cc1NC(C)=O,-2.1,·,96.1*,-11.5,·,·
OC[C@@H]1[C@H](c2ccc(C#CC3CCCC3)cc2)[C@H]2CN(CCC(F)(F)F)CCCCN12,24.4,-58.5,-95.8,80.5*,-48.8,2.3
CN1C(=O)c2cc(NC(=O)Cc3cccs3)ccc2OC[C@H]2O[C@H](CC(=O)N[C@H]3CCN(Cc4ccccc4)C3)CC[C@@H]21,2.6,4.0,4.0,·,96.0*,3.6
COc1ccc(S(=O)(=O)Nc2ccc3c(c2)CC(=O)N([C@H](C)CO)C[C@@H](C)[C@@H](CN(C)Cc2ccc(C(F)(F)F)cc2)O3)cc1,0.7,0.0,?,-12.9,-1.9,21.8*
CCN1[C@H](C(=O)NCCc2cn(C)cn2)[C@@H](CO)[C@@H]2Cn3c(ccc(-c4ccncc4)c3=O)[C@@H]21,-2.4,0.5,1.8,·,-1.2,1.3
O=C(NC[C@@H]1CC[C@@H]2[C@@H](CN2C(=O)C2CCOCC2)O1)c1cccnc1,·,·,·,·,-13.7,-0.1
O=C(O)CSc1nnc(-c2ccccc2Br)n1-c1cccc(C(F)(F)F)c1,·,-23.8*,·,·,0.1,2.5
COc1ccc(S(=O)(=O)Nc2ccc3c(c2)C(=O)N([C@H](C)CO)C[C@@H](C)[C@@H](CN(C)Cc2ccc(C(F)(F)F)cc2)OCCCC[C@@H](C)O3)cc1,21.7,1.2,·,-7.9,19.8,15.3*
COc1ccc(NC(=O)C2(N(C(=O)Cn3nnnc3N)c3ccc(OC)cc3)CCCCC2)cc1,2.9,7.7,6.3,8.7,11.3,1.7
COc1ccccc1NC(=O)c1cc2ccccc2o/c1=N\O,-1.6,·,-2.6,2.0,·,·
c1ccc(OCCSc2nnc3sc4ccccc4n23)cc1,-2.8,-41.0*,10.3,-2.1,10.5,1.0
Cn1c(=O)n(Cc2ccccc2)c(=O)c2c1nc1n2CCCN1Cc1ccccc1,-2.8,·,116.5*,-4.2,·,·
C[C@@H]1CN([C@@H](C)CO)C(=O)c2cccc(NC(=O)Nc3ccccc3)c2O[C@H]1CN(C)Cc1ccc(C(=O)Nc2ccccc2N)cc1,-1.3,-0.1,69.5*,-5.6,0.0,4.6
